# Paper PMC3821033 (FEBS Open Bio, 2013)
# Assays:
# Type in all cases: biochemical
# FNI = target: T1, FNI (Lactococcus cremoris, UniProt A2RID7); assay: 1H NMR of product after […] h; details: 5 mM MgCl2, 10 μM FMN, 5 mM NADH, 2 mM DTT, pH 7.0, 30 °C
# T1 sequence (A2RID7 1-349): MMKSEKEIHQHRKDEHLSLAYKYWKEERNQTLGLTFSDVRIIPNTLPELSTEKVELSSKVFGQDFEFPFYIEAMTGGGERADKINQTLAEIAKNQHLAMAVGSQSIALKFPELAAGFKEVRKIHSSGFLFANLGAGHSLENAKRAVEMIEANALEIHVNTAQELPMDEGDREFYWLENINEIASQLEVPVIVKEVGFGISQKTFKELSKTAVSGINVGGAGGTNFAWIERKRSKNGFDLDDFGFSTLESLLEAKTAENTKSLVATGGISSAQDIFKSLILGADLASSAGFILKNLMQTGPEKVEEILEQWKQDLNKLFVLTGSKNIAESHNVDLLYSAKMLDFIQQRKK
# LDHA [1] = target: T2, LDHA (Lactococcus cremoris, UniProt A2RKA4); assay: inhibition of NADH-coupled activity; details: read-out: % remaining rate at 8 mM
# T2 sequence (A2RKA4 1-325): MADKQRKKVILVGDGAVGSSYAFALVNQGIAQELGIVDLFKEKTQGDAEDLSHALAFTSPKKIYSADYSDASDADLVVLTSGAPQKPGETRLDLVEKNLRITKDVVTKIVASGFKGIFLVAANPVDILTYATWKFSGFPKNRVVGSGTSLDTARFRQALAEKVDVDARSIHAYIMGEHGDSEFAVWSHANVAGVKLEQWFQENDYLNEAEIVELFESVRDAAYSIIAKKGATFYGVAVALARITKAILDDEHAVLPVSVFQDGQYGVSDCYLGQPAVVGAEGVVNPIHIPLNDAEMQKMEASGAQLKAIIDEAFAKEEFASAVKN
# LDHA [2] = target: T2, LDHA; assay: inhibition of NADH-coupled activity; details: inhibitor; both reaction directions; 1 mM FBP, pH 7.0, 30 °C
# LDHA [3] = target: T2, LDHA; assay: activation of NADH-coupled activity; details: 200 µM, allosteric activator, Tris-maleate pH 7.0, 30 °C
# Procedure, shortened: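 Recombinant His-tagged LDHA from L. lactis MG1363, expressed in E. coli Transetta (DE3) (0.5 mM IPTG, 30 °C, 4 h) and purified on Ni-NTA with imidazole elution. Pyruvate reduction was followed spectrophotometrically as the decrease in NADH absorbance at 340 or 380 nm, at 30 °C in 100 mM Tris–maleate pH 7.0, with about 40–200 ng/ml enzyme; 1 unit = 1 μmol/min.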
smiles,measurement,setting,value
CC(C)=CCOP(=O)(O)OP(=O)(O)O [dimethylallyl diphosphate],1H NMR of product after 15 h,FNI,appearance of signals for dimethylallyl diphosphate
Nc1ncnc2c1ncn2[C@@H]1O[C@H](COP(=O)(O)OP(=O)(O)OP(=O)(O)O)[C@@H](O)[C@H]1O [ATP],remaining activity at 8000 µM,LDHA [1],> 80%
Nc1ncnc2c1ncn2[C@@H]1O[C@H](COP(=O)(O)OP(=O)(O)O)[C@@H](O)[C@H]1O [ADP],inhibition of NADH-coupled activity,LDHA [2],ADP was shown to be a more severe inhibitor
O=P(O)(O)OC[C@H]1OC(O)(COP(=O)(O)O)[C@@H](O)[C@@H]1O (some centres unmarked) [FBP],Pyruvate reduction (%),LDHA [3],66 ± 4.7%
C=C(C)CCOP(=O)(O)OP(=O)(O)O [IPP],1H NMR of product after 15 h,FNI,conversion of IPP to dimethylallyl diphosphate was observed
